Screening data deposited in PubChem BioAssay by several laboratories.
PMI act: activators of human phosphomannose isomerase; hit rate 0.005% among 190,000; purified human PMI, coupled resazurin fluorescence, 20 min; stronger effect = higher value; 1 = vehicle control, 0 substrate-free wells; activation factor at 20 µM;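 active means activation factor of 2 or more at 20 µM, relative to plate controls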
Target sequence (P34949 whole entry, looked up): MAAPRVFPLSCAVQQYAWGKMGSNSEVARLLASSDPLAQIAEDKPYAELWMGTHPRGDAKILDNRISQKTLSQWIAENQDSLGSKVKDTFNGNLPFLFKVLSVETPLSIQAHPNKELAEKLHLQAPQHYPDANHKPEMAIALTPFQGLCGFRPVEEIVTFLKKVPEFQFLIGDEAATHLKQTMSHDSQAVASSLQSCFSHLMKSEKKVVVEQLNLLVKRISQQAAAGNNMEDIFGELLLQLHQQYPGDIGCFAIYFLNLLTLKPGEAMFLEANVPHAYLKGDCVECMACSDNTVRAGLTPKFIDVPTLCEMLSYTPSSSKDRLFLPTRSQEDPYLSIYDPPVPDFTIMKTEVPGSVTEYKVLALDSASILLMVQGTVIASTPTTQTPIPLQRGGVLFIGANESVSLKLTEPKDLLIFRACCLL
HCT116 bCat-KO: beta-catenin-lacking colon tumor cell growth suppression; HCT116 beta-catenin knockout viability, CellTiter-Glo, 60 h; stronger effect = lower value; viability, % at 10 µM; hit rate 1.5% among 140,000;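 active means viability at or under a set limit, the compound median less 4 SD, cut at about 6% in these data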;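 further: 0% = Hyamine 1622 control at 20 µM and 100% = untreated cell control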
HCT116 PTEN-null: suppresses growth of cells with PTEN deletion. AID 827. viability, % at 10 µM. HCT116 PTEN-null viability, CellTiter-Glo, 60 h; stronger effect = lower value. hit rate 1.2% among 140,000;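 active means viability at or below a set limit, 4 SD under the median of all tested compounds, cut at about 3.7% in these data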;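 further: PTEN knockout HCT116 line with beta catenin targeted HCT116 as companion control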
Lmaj promast: Leishmania major promastigote growth inhibition | Leishmania major promastigotes, resazurin fluorescence viability | inhibition, % at 10 µM | hit rate 9% among 200,000 | AID 1063; in the data active means inhibition above about 50%;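 further: promastigotes grown with compound for 44 hours at 28 °C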
PMI act hi M6P: activators of human phosphomannose isomerase at near-saturating mannose 6-phosphate. activation factor at 20 µM. P34949. coupled PMI enzyme assay, resazurin fluorescence, 20 min; stronger effect = higher value; 1 = untreated enzyme, 0 = substrate-free blank. hit rate 0.34% among 190,000. AID 1216;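 active means activation factor of 2 or more at 20 µM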
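Test system: human PMI in coupled enzyme assay; Input: PMI at 15 ng/mL final; Medium: HEPES buffer, pH 7.4; Schedule: 20 min incubation at room temperature; Technique: resorufin fluorescence at Ex 544/Em 590 nm; Compound: 20 µM single dose; Probe or stimulus: Near-saturating mannose-6-phosphate, 1.0 mM.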
* hit, by the source's call; · = not tested or not shown. Only some compounds are listed: those with a hit (about 9.6% of all), similar ones and a draw of the others.

SMILES	PMI act	HCT116 bCat-KO	HCT116 PTEN-null	Lmaj promast	PMI act hi M6P
Cc1ccc(CN2CCN(Cc3cccn3-c3ccc(Cl)cn3)CC2CCO)o1 (stereo not drawn)	0.9	·	·	-0.7	0.9
Cc1ccc(C2(CCNS(=O)(=O)c3ccc(C)cc3)CCOC(C(C)C)C2)cc1 (stereo not drawn)	0.8	76.4	84.5	63.5*	0.9
O=S(=O)(c1ccc(Cl)cc1)N1CCC(N2CCOCC2)CC1	0.9	80.0	81.8	91.0*	1
COc1cccc(C2C(C#N)=C(N)OC3=C2C(=O)CC(c2ccco2)C3)c1OCc1ccc(F)cc1 (stereo not drawn)	0.8	88.0	89.0	75.5*	0.8
CCSc1nnc(NC(=O)C(NC(=O)c2ccc(Cl)cc2)C(C)C)s1 (stereo not drawn)	1	93.3	93.8	-6.5	1
Cc1nn2c(N3CCN(C(=O)c4ccco4)CC3)cc(C(C)(C)C)nc2c1-c1ccccc1	0.8	3.8*	7.0	57.0*	0.8
COc1ccc(N=N/C(=C\O)C(=O)c2ccco2)cc1	0.8	·	·	3.9	0.8
COc1cc(NC(=S)NN2CCN(C)CC2)cc(OC)c1OC	1	·	·	3.1	1
COc1ccc(CCNCC(O)c2ccccc2)cc1 (stereo not drawn)	1	·	·	-2.5	1.1
N#Cc1ccccc1S(=O)(=O)N1CCN(c2cnccn2)CC1	1	·	·	4.1	1
NCCn1c(-c2ccccc2)cc(C(=O)O)c1-c1ccccc1F	1.2	80.8	90.3	-3.9	1.1
Cc1nc(NCc2ccco2)c2c(C)c(C)sc2n1	1	1.7*	2.2*	31.0	1.1
COc1ccc(C2(NC(C)=O)CCN(C(=O)c3cccs3)CC2)cc1	1	85.2	94.9	-1.2	1.1
CCCc1c(OCCCCc2nn[nH]n2)ccc(C(C)=O)c1O	1.2	81.6	88.8	-9.6	1.2
NC[C@@H]1O[C@H](O[C@H]2[C@@H](O)[C@H](O[C@@H]3[C@@H](O)[C@H](N)C[C@H](N)[C@H]3O[C@H]3O[C@H](CO)[C@@H](O)[C@H](O)[C@H]3N)O[C@@H]2CO)[C@H](N)[C@@H](O)[C@@H]1O	1	·	·	·	1
CC(C)=NNc1nc2c(c(=O)n(C)c(=O)n2C)n1CCc1ccccc1	1.2	·	·	9.2	0.8
COc1ccc(N=C2NN=C(c3c(C)[nH]c4ccccc34)CS2)cc1	1.1	3.8*	4.5	48.2	1.1
O=C(Nc1cccc(S(=O)(=O)N2CCOCC2)c1)c1cn(-c2ccccc2)nc1-c1ccc(F)cc1	0.9	68.1	57.9	99.5*	1
COc1ccc(-c2cn3cccnc3n2)cc1NC(=O)c1cccs1	0.9	89.5	93.1	97.1*	1
Cc1ccc(SCCC(=O)N2CCCC2)cc1	1	103.7	106.3	3.6	1
CSc1nnc(SCC2=NNC(=O)SC2)s1	1	90.7	90.6	-9.3	0.8
CCc1nn(CC(=O)NCCCN2CCCC2=O)c(=O)c2cc3sccc3n12	0.9	108.4	107.5	-3.2	1
O=C(Nc1ccccc1)c1ccc(N2CCN(c3ccccc3)CC2)c(S(=O)(=O)N2CCOCC2)c1	0.9	77.9	91.4	88.9*	0.9
CCn1cc(Br)c(C(=O)Nc2cccc(SC)c2)n1	0.9	93.1	92.9	26.1	1
COCCn1c(Cc2ccccc2)nnc1SCc1ccc([N+](=O)[O-])cc1	0.9	92.2	91.6	51.5*	1
SMILES	PMI act	HCT116 bCat-KO	HCT116 PTEN-null	Lmaj promast	PMI act hi M6P
CC(C)Sc1n[nH]c2nc3c(c(=O)n12)C1(CCCC1)Cc1ccccc1-3	1.1	87.3	95.3	-12.0	1.3
Cc1sc(NC(=O)c2ccccc2)c(C(c2ccc(Cl)cc2)N2CCN(CCO)CC2)c1C (stereo not drawn)	0.9	26.5	29.8	94.9*	0.9
COc1cccc(-c2nnc(NC(=O)c3ccc(Cl)s3)o2)c1	1.3	11.4	6.4	54.8*	1.4
O=C(Cn1nc(Cc2ccncc2)c2ccccc2c1=O)N1CCN(C(=O)c2ccco2)CC1	1	96.8	102.6	-10.4	1
CCN(CC)S(=O)(=O)c1ccc(C(=O)Nc2ccc(Cc3ccncc3)cc2)cc1	0.9	·	·	99.1*	0.9
COc1ccc(CCNCC(O)COc2cccc(Br)c2)cc1 (stereo not drawn)	1	·	·	51.7*	1
CC(C)(C)NC(=O)COc1ccc(CNCc2cccnc2)cc1	1.1	·	·	89.1*	1.1
COc1ccc(OC)c(Nc2nc(-c3sc(NC(=O)CC(C)C)nc3C)cs2)c1	1	61.7	48.6	80.9*	0.8
COc1ccccc1NC(=O)CCSc1nc(C)cc(C)n1	1	·	·	-4.1	1
CCOCC(O)CNc1ccccc1 (stereo not drawn)	0.9	98.8	97.5	16.1	0.9
O=C(CSCCO)Nc1cccc([N+](=O)[O-])c1	0.9	87.8	104.7	64.8*	1
CC(C)(C)n1nnnc1C(c1cccnc1)N1CCN(c2ccccc2)CC1 (stereo not drawn)	1	83.6	95.3	78.5*	1
O=C1c2ccccc2C(=O)N1CC(=O)N1c2ccccc2Sc2ccc(C(F)(F)F)cc21	0.8	87.8	89.2	-0.2	0.9
CC(C)=NNc1nc(-c2ccccc2)cs1	0.9	97.2	97.5	89.5*	1.1
CC1CCCCC1NC(=O)/C(C#N)=C/c1ccccc1F (stereo not drawn)	1.1	13.5	20.5	100.2*	1.1
Fc1ccc(-c2noc(C3CCN(Cc4cccnc4)CC3)n2)cc1	0.8	43.1	48.8	94.0*	0.9
CCc1ccc2[nH]c(=O)c(CN(Cc3ccccc3OC)Cc3nnnn3Cc3ccco3)cc2c1	0.8	15.6	8.7	99.0*	0.8
O=C(O)CCC(=O)Nc1nnc(C(F)(F)F)s1	1	100.5	103.1	-0.8	1
CCc1ccccc1Nc1nc2ccccc2n1CC	1.1	·	·	72.1*	1
COc1ccc(Cl)cc1NC(=O)c1ccccc1C	1.1	80.9	87.6	-1.1	1.1
NS(=O)(=O)c1ccc(N/C=C\C(=O)c2ccc3ccccc3c2)cc1	1.2	97.2	91.8	-7.4	1.2
CCCCNC(=O)CCCCCNS(=O)(=O)c1ccc(Br)cc1	1.1	·	·	3.6	1.1
Clc1ccc(SCCCCN2CCOCC2)cc1	1	96.4	100.4	96.7*	1
O=C(/C=C/c1ccc(F)cc1)c1ccccc1Br	0.8	2.6*	2.2*	94.0*	0.8
C/C(CC(=O)Nc1ccc(Cl)c(C(F)(F)F)c1)=N\NC(N)=S	0.9	·	·	97.2*	1
O=C(O)c1cccc(N/N=C/c2ccc(-c3ccccc3)cc2)c1	1.7	·	·	-11.5	2.7*
